Active and inactive are the calls of the source. The calls are words filed in the database; no cut-off is given here.
Legend:
[1] = Inhibition of TrxR preincuabatd for 4 mins
A549 [2] = assay: Cytotoxicity against TrxR overexpressing human A549 cells after 48 hrs by MTT assay; type: functional
In short: (§1)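 Cells grown in RPMI 1640 with 10% fetal calf serum, penicillin/streptomycin and 2 mM L-glutamine at 37 °C under 5% CO2. Seeded 1×10⁴/well and left overnight, then exposed 48 h to 0–100 µM. MTT was added for 4 h at 37 °C and formazan dissolved in DMSO, read at 570 nm. Run in quadruplicate; GC50 is the concentration giving 50% of control viability.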

A549 [3] = assay: Cytotoxicity against TrxR overexpressing human cis-diammine-dichloroplatinum (II)-resistant A549 cells after 48 hrs by MTT assay; type: functional
In short: as §1

HepG2 = assay: Cytotoxicity against TrxR overexpressing human HepG2 cells after 48 hrs by MTT assay; type: functional
In short: as §1

MCF7 = assay: Cytotoxicity against TrxR overexpressing human doxorubicin-resistant MCF7 cells after 48 hrs by MTT assay; type: functional
In short: as §1

[4] = target: T1, Thioredoxin reductase (Homo sapiens) (UniProt Q16881+Q9NNW7+Q86VQ6); assay: Inhibition of TrxR in human MCF7 cells at 50 uM after 12 hrs by insulin reduction assay; type: cell-based
In short: (§2)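 Cells (1.5×10⁶) in RPMI 1640 were exposed 12 h; controls got <1% DMSO. Cells were trypsinized and lysed in Tris pH 7.4/Triton/deoxycholate/SDS buffer with protease inhibitors, then spun at 16,000g. Lysate was incubated 30 min at 37 °C with 2.5 mg/ml bovine insulin, NADPH and Trx in HEPES/EDTA pH 7.4. The reaction was stopped with guanidine-HCl/DTNB and read at A412. A no-Trx mixture served as background; activity is % of control, n≥3.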

[5] = Inhibition of TrxR preincuabatd for 2 hrs followed by ultrafiltration
[6] = target: T1, Thioredoxin reductase (Homo sapiens); assay: Inhibition of TrxR in human HeLa cells at 50 uM after 12 hrs by insulin reduction assay; type: cell-based
In short: as §2

[7] = Inhibition of TrxR preincuabatd for 2 hrs

| IC50 [1] | SMILES | GC50 (A549 [2]) | further results |
| --- | --- | --- | --- |
| 20 µM | COc1cc(/C=C/C(O)=C/C(=O)/C=C/c2ccc(O)cc2)ccc1O [DEMETHOXYCURCUMIN] |  |  |
| 24.9 µM | COc1cc(/C=C2\CCC/C(=C\c3ccc(O)cc3)C2=O)cc(OC)c1OC |  |  |
| 1 µM | COc1cc(/C=C/C(O)=C/C(=O)/C=C/c2ccc(CO)o2)ccc1O | >100 µM | GC50 (HepG2): >100 µM; GC50 (MCF7): 10.6 µM; GC50 (A549 [3]): 35.8 µM |
| 62.2 µM | CN(C)c1ccc(/C=C/C(=O)/C=C(O)/C=C/c2ccc(CO)o2)cc1 |  | GC50 (HepG2): >100 µM |
| > 100 µM | COc1ccc(/C=C/C(=O)/C=C(O)/C=C/c2ccc(OC)cc2)cc1 |  | GC50 (MCF7): >100 µM; GC50 (A549 [3]): >100 µM |
| > 100 µM | O=C(/C=C/c1ccc(O)cc1)CC(=O)/C=C/c1ccc(O)cc1 [BISDEMETHOXYCURCUMIN] |  |  |
| 38.3 µM | COc1cc(/C=C/C(=O)CC(=O)/C=C/c2ccc(O)c(OC)c2)ccc1O [CURCUMIN] | 18.2 µM | IC50 [7]: 4.2 µM; GC50 (A549 [3]): 73 µM |
| 50 µM | O=C(/C=C(O)/C=C/c1ccc(O)cc1)/C=C/c1ccccc1Br |  |  |

Further lines, the compound ahead of its results:

| SMILES | IC50 [1] | GC50 (A549 [2]) | further results |
| --- | --- | --- | --- |
| COc1cc(/C=C/C(=O)/C=C(O)/C=C/c2ccc(C)o2)ccc1O | 0.5 µM | >100 µM | GC50 (A549 [3]): 39.4 µM |
| O=C(/C=C(O)/C=C/c1ccco1)/C=C/c1ccco1 | 1.6 µM | 66.4 µM | GC50 (MCF7): 33.6 µM |
| COc1ccc(/C=C/C(=O)/C=C(O)/C=C/c2ccc(CO)o2)cc1 | 0.8 µM |  | GC50 (HepG2): >100 µM; GC50 (MCF7): 10 µM; GC50 (A549 [3]): 12.1 µM |
| COc1cc(/C=C/C(O)=C/C(=O)/C=C/c2ccccc2)ccc1O | 57 µM |  |  |
| O=C(/C=C(O)/C=C/c1ccc(O)cc1)/C=C/c1ccccc1 | 23.3 µM | 41.3 µM |  |
| COc1cc(/C=C2\CCC/C(=C\c3ccc(O)cc3)C2=O)ccc1O | 5.1 µM | >100 µM |  |
| O=C(/C=C(O)/C=C/c1ccc(CO)o1)/C=C/c1ccccc1 | 1.3 µM |  | GC50 (HepG2): >100 µM |
| COc1cc(/C=C/C(=O)/C=C(O)/C=C/c2ccc(O)cc2)cc(OC)c1OC | 13.8 µM | 60.1 µM |  |
| O=C(/C=C(O)/C=C/c1cccs1)/C=C/c1ccc(O)cc1 | 20 µM |  |  |
| O=C(/C=C(O)/C=C/c1ccccc1)/C=C/c1ccccc1 | > 100 µM |  |  |
| Cc1ccc(/C=C/C(=O)/C=C(O)/C=C/c2ccc(C)o2)o1 | 0.3 µM | 52.9 µM | Activity [4]: Active; GC50 (HepG2): >100 µM; Activity [5]: Active; GC50 (MCF7): 48.5 µM; Activity [6]: Active; GC50 (A549 [3]): 59.6 µM |
| COc1ccc(/C=C/C(=O)/C=C(O)/C=C/c2ccc(OC)c(OC)c2)cc1OC [DIMETHYLCURCUMIN] | > 100 µM |  |  |
| COc1cc(/C=C/C(=O)/C=C(O)/C=C/c2ccc(CO)o2)cc(OC)c1OC | 2 µM | >100 µM | GC50 (HepG2): >100 µM |

Reference: ChEMBL document CHEMBL1156727, “Synthesis and evaluation of curcumin analogues as potential thioredoxin reductase inhibitors” (Bioorg Med Chem, 2008)
